# Laboratory results as given in ChEMBL document CHEMBL4265971, “Modified carbazoles destabilize microtubules and kill glioblastoma multiform cells” (Eur J Med Chem, 2018).
# Activity calls are given as the source filed them. No cut-off for these calls is given here.
# Experiments:
# T98G [1] = test: Cytotoxicity against human T98G cells after 72 hrs by WST-1 assay; format: functional, cell-based
# In short: (§1)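 Viability read with WST-1 72 h after treatment with increasing concentrations; DMSO vehicle 0.1% final. T98G and HepG2 grown in DMEM/10% FBS/pen-strep at 37 °C, 5% CO2. Patient-derived GBM cells (WHO grade IV; proneural, classical, mesenchymal) grown in NeuroCult NSA with B-27, 20 ng/mL EGF and 20 ng/mL FGF2. EC50 from curve fit, reported only when extrapolable. Mean of ≥3 independent experiments in triplicate.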
# T98G [2] = test: Cytotoxicity against human T98G cells assessed as cell killing at 10 uM after 72 hrs by WST-1 assay relative to control; format: functional
# In short: (§2)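 Maximal killing is the largest % loss of viability against 0.1% DMSO vehicle, read by WST-1 72 h after treatment, at the stated concentration. T98G/HepG2 grown in DMEM/10% FBS; patient-derived GBM grown in NeuroCult NSA with B-27, EGF and FGF2 (20 ng/mL each). Mean ± SEM of ≥3 independent experiments in triplicate.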
# T98G [3] = test: Cytotoxicity against human T98G cells assessed as cell killing at 3 uM after 72 hrs by WST-1 assay relative to control; format: functional; in short: as §2
# T98G [4] = test: Cytotoxicity against human T98G cells assessed as cell killing at 1 uM after 72 hrs by WST-1 assay relative to control; format: functional; in short: as §2
# GBM [5] = test: Cytotoxicity against patient-derived proneural GBM cells after 72 hrs by WST-1 assay; format: functional, cell-based; conditions: Homo sapiens; in short: as §1
# GBM [6] = test: Cytotoxicity against patient-derived proneural GBM cells assessed as cell killing at 5.6 uM after 72 hrs by WST-1 assay relative to control; format: functional, Homo sapiens
# In short: (§3)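 Patient-derived GBM cells come from freshly resected WHO grade IV tumours. They are subtyped proneural, classical or mesenchymal and kept in NeuroCult NSA medium with B-27, 20 ng/mL EGF and 20 ng/mL FGF2. Cells were treated with increasing compound concentrations (DMSO 0.1% final). Viability was read by WST-1 after 72 h. Maximal killing is the largest % reduction versus vehicle. Mean of ≥3 independent experiments in triplicate.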
# GBM [7] = test: Cytotoxicity against patient-derived classical GBM cells after 72 hrs by WST-1 assay; format: functional, cell-based; conditions: Homo sapiens; in short: as §1
# GBM [8] = test: Cytotoxicity against patient-derived classical GBM cells assessed as cell killing at 5.6 uM after 72 hrs by WST-1 assay relative to control; format: functional, Homo sapiens; in short: as §3
# GBM [9] = test: Cytotoxicity against patient-derived mesenchymal GBM cells after 72 hrs by WST-1 assay; format: functional, cell-based; conditions: Homo sapiens; in short: as §1
# GBM [10] = test: Cytotoxicity against patient-derived mesenchymal GBM cells assessed as cell killing at 10 uM after 72 hrs by WST-1 assay relative to control; format: functional, Homo sapiens; in short: as §3
# HepG2 [11] = test: Cytotoxicity against human HepG2 cells assessed as cell killing at 5.6 uM after 72 hrs by WST-1 assay relative to control; format: functional; in short: as §2
# Bos taurus [12] = species on record: Bos taurus; test: Inhibition of [3H]colchicine binding to bovine brain tubulin at 5 uM after 1 hr liquid scintillation counting assay relative to control
# [13] = Inhibition of bovine brain t in presence of 0.4 mM GTP; parameters: species or system Bos taurus
# [14] = Induction of bovine brain microtubule destabilization assessed as increase in free tubulin levels after 15 mins by Coomassie G-250 staining-based polyacrylamide gel electrophoresis method; parameters: species or system Bos taurus
# In short: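 Bovine brain tubulin purified, polymerized into MTs and sheared. Sheared MTs incubated with compound at 37 °C for 15 min, then centrifuged 10 min at 42,000 rpm at 37 °C. Supernatant (free tubulin) and pellet (MT) run on polyacrylamide gels. EC50 from representative experiments repeated three times.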
# T98G [15] = test: Cytotoxicity against human T98G cells assessed as cell killing at 100 nM after 72 hrs by WST-1 assay relative to control; format: functional
# In short: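 T98G human GBM cells (ATCC, STR-authenticated, under 6 months in culture) grown in DMEM with 10% FBS and penicillin/streptomycin, 37 °C, 5% CO2. Exposed to increasing compound concentrations in DMSO (0.1% final) for 72 h, then WST-1 viability read. Maximal killing is the largest % viability reduction versus vehicle over the concentrations tested. Mean of ≥3 independent experiments in triplicate.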
# GBM [16] = test: Cytotoxicity against patient-derived proneural GBM cells assessed as cell killing at 1 uM after 72 hrs by WST-1 assay relative to control; format: functional, Homo sapiens; in short: as §2
# GBM [17] = test: Cytotoxicity against patient-derived classical GBM cells assessed as cell killing at 1 uM after 72 hrs by WST-1 assay relative to control; format: functional, Homo sapiens; in short: as §2
# GBM [18] = test: Cytotoxicity against patient-derived mesenchymal GBM cells assessed as cell killing at 1 uM after 72 hrs by WST-1 assay relative to control; format: functional, Homo sapiens; in short: as §2
# HepG2 [19] = test: Cytotoxicity against human HepG2 cells after 72 hrs by WST-1 assay; format: functional, cell-based; conditions: HepG2, 72 h; in short: as §1
# HepG2 [20] = test: Cytotoxicity against human HepG2 cells assessed as cell killing at 0.6 uM after 72 hrs by WST-1 assay relative to control; format: functional; in short: as §2
# SF-295 = test: Cytotoxicity against human SF295 cells after 48 hrs by sulforhodamine B assay; format: functional, cell-based
# SF-539 = test: Cytotoxicity against human SF539 cells after 48 hrs by sulforhodamine B assay; format: functional, cell-based
# COLO 205 = test: Cytotoxicity against human COLO205 cells after 48 hrs by sulforhodamine B assay; format: functional, cell-based
# HT-29 = test: Cytotoxicity against human HT-29 cells after 48 hrs by sulforhodamine B assay; format: functional, cell-based
# HCC 2998 = test: Cytotoxicity against human HCC2998 cells after 48 hrs by sulforhodamine B assay; format: functional, cell-based
# Bos taurus [21] = species on record: Bos taurus; test: Inhibition of [3H]colchicine binding to bovine brain tubulin at 1 uM after 1 hr liquid scintillation counting assay relative to control
# GBM [22] = test: Cytotoxicity against patient-derived classical GBM cells assessed as cell killing at 3 uM after 72 hrs by WST-1 assay relative to control; format: functional, Homo sapiens; in short: as §2
# GBM [23] = test: Cytotoxicity against patient-derived mesenchymal GBM cells assessed as cell killing at 3 uM after 72 hrs by WST-1 assay relative to control; format: functional, Homo sapiens; in short: as §2
# HepG2 [24] = test: Cytotoxicity against human HepG2 cells assessed as cell killing at 10 uM after 72 hrs by WST-1 assay relative to control; format: functional; in short: as §2
structure (smiles),measurement,setting,value
CCn1c2ccccc2c2cc(C(=O)c3cccc4cccnc34)ccc21,EC50,T98G [1],8.8 µM
same,%max,T98G [2],60%
CCn1c2ccc(C(=O)c3ccc(C)c4ccccc34)cc2c2ccc(OC)cc21,EC50,T98G [1],2.6 µM
same,%max,T98G [2],71.6%
CCn1c2ccccc2c2cc(C(=O)c3cccc4ccccc34)ccc21,EC50,T98G [1],1.7 µM
same,%max,T98G [2],72%
CCn1c2ccccc2c2cc(C(=O)N3CCN(C)CC3)ccc21,EC50,T98G [1],> 10 µM
same,%max,T98G [2],13.2%
CCn1c2c(c3ccccc31)CN(C(=O)c1ccc(C)c3ccccc13)CC2,EC50,T98G [1],> 10 µM
same,%max,T98G [3],45.1%
CCn1c2ccccc2c2cc(C(=O)N3CCCc4ccccc43)ccc21,EC50,T98G [1],0.757 µM
same,%max,T98G [4],89%
same,EC50,GBM [5],0.613 µM
same,%max,GBM [6],98.9%
same,EC50,GBM [7],0.846 µM
same,%max,GBM [8],98.6%
same,EC50,GBM [9],1.82 µM
same,%max,GBM [10],97.2%
same,%max,HepG2 [11],8.3%
same,inhibition,Bos taurus [12],41%
same,IC50,[13],4.4 µM
same,EC50,[14],5.3 µM
CCn1c2ccccc2c2cc(C(=O)c3cccc4c3NCCC4)ccc21,EC50,T98G [1],> 10 µM
same,%max,T98G [15],-18%
Cc1ccc(C(=O)c2ccc3c(c2)c2ccccc2n3CC(F)(F)F)c2ccccc12,EC50,T98G [1],5.6 µM
same,%max,T98G [2],35.6%
CCn1c2ccccc2c2cc(C(=O)c3cccc4ncccc34)ccc21,EC50,T98G [1],0.184 µM
same,%max,T98G [4],74.4%
same,EC50,GBM [5],0.316 µM
same,%max,GBM [16],44.8%
same,EC50,GBM [7],0.407 µM
same,%max,GBM [17],53.9%
same,EC50,GBM [9],0.335 µM
same,%max,GBM [18],58.9%
same,EC50,HepG2 [19],0.066 µM
same,%max,HepG2 [20],28.6%
same,Activity,SF-295,Active
same,Activity,SF-539,Active
same,Activity,COLO 205,Active
same,Activity,HT-29,Active
same,Activity,HCC 2998,Active
same,inhibition,Bos taurus [12],91%
same,inhibition,Bos taurus [21],61%
same,IC50,[13],0.89 µM
same,EC50,[14],3.4 µM
CCCn1c2ccccc2c2cc(C(=O)c3ccc(C)c4ccccc34)ccc21,EC50,T98G [1],> 10 µM
same,%max,T98G [2],16.3%
CCn1c2ccccc2c2cc(C(=O)c3ccc(F)cc3)ccc21,EC50,T98G [1],8 µM
same,%max,T98G [2],54.8%
CCn1c2ccccc2c2cc(C(=O)c3ccc(C)cc3)ccc21,EC50,T98G [1],0.993 µM
same,%max,T98G [3],83.6%
CCn1c2ccccc2c2cc(C(=S)c3ccc(C)c4ccccc34)ccc21,EC50,T98G [1],> 10 µM
same,%max,T98G [3],-17%
CCn1c2ccccc2c2cc(C(=O)c3ccc(C)c4ccccc34)ccc21,EC50,T98G [1],0.087 µM
same,%max,T98G [2],45.3%
same,EC50,GBM [5],0.542 µM
same,EC50,GBM [7],0.698 µM
same,%max,GBM [22],47.9%
same,EC50,GBM [9],0.268 µM
same,%max,GBM [18],64.3%
same,EC50,HepG2 [19],1.69 µM
same,%max,HepG2 [11],25%
same,Activity,SF-295,Active
same,Activity,SF-539,Active
same,Activity,COLO 205,Active
same,Activity,HT-29,Active
same,Activity,HCC 2998,Active
same,inhibition,Bos taurus [12],53%
same,IC50,[13],1.4 µM
same,EC50,[14],2.1 µM
CCn1c2ccccc2c2cc(C(=O)Cc3ccccc3)ccc21,EC50,T98G [1],> 10 µM
same,%max,T98G [2],14%
CCn1c2ccccc2c2cc(C(O)c3ccc(C)c4ccccc34)ccc21 (centres undefined),EC50,T98G [1],0.56 µM
same,%max,T98G [3],72.8%
same,EC50,GBM [5],0.63 µM
same,%max,GBM [16],44%
same,EC50,GBM [7],0.633 µM
same,%max,GBM [22],56%
same,EC50,GBM [9],0.386 µM
same,%max,GBM [23],50.6%
same,EC50,HepG2 [19],0.101 µM
same,%max,HepG2 [24],30.8%
same,Activity,SF-295,Active
same,Activity,SF-539,Active
same,Activity,COLO 205,Active
same,Activity,HT-29,Active
same,Activity,HCC 2998,Active
same,inhibition,Bos taurus [12],70%
same,IC50,[13],1.6 µM
same,EC50,[14],6.4 µM
CCn1c2ccccc2c2cc(C(=O)c3ccc(Cl)cc3)ccc21,EC50,T98G [1],1.5 µM
same,%max,T98G [2],71.1%
Cc1ccc(C(=O)n2c3ccccc3c3ccccc32)c2ccccc12,EC50,T98G [1],0.957 µM
same,%max,T98G [2],89.1%
